From ChEMBL document CHEMBL1142303, “Imidazo[2,1-b]thiazole system: a scaffold endowing dihydropyridines with selective cardiodepressant activity” (J Med Chem, 2008)

Tests used:
[1] = Activity at L type calcium channel in K+ depolarized guinea pig longitudinal smooth muscle assessed as inhibition of calcium induced contraction; parameters: species or system Cavia porcellus
Cavia porcellus [2] = species on record: Cavia porcellus; assay: Activity at L type calcium channel in K+ depolarized guinea pig longitudinal smooth muscle assessed as inhibition of calcium induced contraction at 10 uM; parameters: scale not given: the % may be the effect or the level left
Cavia porcellus [3] = species on record: Cavia porcellus; assay: Inotropic activity at L type calcium channel in guinea pig left atrium assessed as decrease in tension at 1 uM relative to control; assay type: tissue-based; parameters: scale not given: the % may be the effect or the level left; details: Cardiac atrium
[4] = Inotropic activity at L type calcium channel in guinea pig left atrium assessed as decrease in tension; assay type: tissue-based; details: Cavia porcellus, Cardiac atrium
Summary of the method: (§1)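 Guinea-pig atria: left atrium driven at 1 Hz for inotropy, spontaneously beating right atrium for chronotropy. Increasing cumulative doses, readout is percent decrease. EC50 (inotropic) and EC30 (chronotropic) by Litchfield–Wilcoxon probit analysis on log concentration–response curves, n = 6–7. Not calculated when the maximum effect was below 50%.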

Cavia porcellus [5] = species on record: Cavia porcellus; assay: Chronotropic activity at L type calcium channel in guinea pig right atrium assessed as decrease in spontaneous beating at 10 uM relative to control; assay type: tissue-based; parameters: scale not given: the % may be the effect or the level left; details: Cardiac atrium
Cavia porcellus [6] = species on record: Cavia porcellus; assay: Activity at L type calcium channel in K+ depolarized guinea pig aortic strip assessed as inhibition of calcium induced contraction at 100 uM; assay type: tissue-based; parameters: scale not given: the % may be the effect or the level left; details: Aorta
Summary of the method: (§2)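 Guinea-pig aortic strips depolarized with 80 mM K+. Drugs added cumulatively. Readout is percent inhibition of calcium-induced contraction, n = 5–6. Control versus treated values tested at each concentration by Student's t-test, P < 0.05.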

Cavia porcellus [7] = species on record: Cavia porcellus; assay: Chronotropic activity at L type calcium channel in guinea pig right atrium assessed as decrease in spontaneous beating; assay type: tissue-based; details: Cardiac atrium; summary of the method: as §1
Cavia porcellus [8] = species on record: Cavia porcellus; assay: Chronotropic activity at L type calcium channel in guinea pig right atrium assessed as decrease in spontaneous beating at 5 uM relative to control; assay type: tissue-based; parameters: scale not given: the % may be the effect or the level left; details: Cardiac atrium
Cavia porcellus [9] = species on record: Cavia porcellus; assay: Activity at L type calcium channel in K+ depolarized guinea pig aortic strip assessed as inhibition of calcium induced contraction at 50 uM; assay type: tissue-based; parameters: scale not given: the % may be the effect or the level left; details: Aorta; summary of the method: as §2
Cavia porcellus [10] = species on record: Cavia porcellus; assay: Inotropic activity at L type calcium channel in guinea pig left atrium assessed as decrease in tension at 100 uM relative to control; assay type: tissue-based; parameters: scale not given: the % may be the effect or the level left; details: Cardiac atrium
Cavia porcellus [11] = species on record: Cavia porcellus; assay: Inotropic activity at L type calcium channel in guinea pig left atrium assessed as decrease in tension at 50 uM relative to control; assay type: tissue-based; parameters: scale not given: the % may be the effect or the level left; details: Cardiac atrium
Cavia porcellus [12] = species on record: Cavia porcellus; assay: Inotropic activity at L type calcium channel in guinea pig left atrium assessed as decrease in tension at 0.5 uM relative to control; assay type: tissue-based; parameters: scale not given: the % may be the effect or the level left; details: Cardiac atrium
Cavia porcellus [13] = species on record: Cavia porcellus; assay: Chronotropic activity at L type calcium channel in guinea pig right atrium assessed as decrease in spontaneous beating at 50 uM relative to control; assay type: tissue-based; parameters: scale not given: the % may be the effect or the level left; details: Cardiac atrium
[14] = Displacement of (+)-[5-methyl-3H][…] from L type calcium channel Cav1.2b in rabbit expressed in HEK293 cells; assay type: cell-based, Oryctolagus cuniculus
Summary of the method: (§3)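 Intact HEK-293 cells transfected with rabbit Cav1.2a (α1C-a) or Cav1.2b (α1C-b) plasmid, labelled with (+)-[5-methyl-3H]PN200-110. Nonspecific binding about 10–20% of total. IC50 is mean ± S.E.M. of three independent experiments.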

[15] = Displacement of (+)-[5-methyl-3H][…] from L type calcium channel Cav1.2a in rabbit expressed in HEK293 cells; assay type: cell-based, Oryctolagus cuniculus; summary of the method: as §3
Cavia porcellus [16] = species on record: Cavia porcellus; assay: Activity at L type calcium channel in K+ depolarized guinea pig aortic strip assessed as inhibition of calcium induced contraction at 5 uM; assay type: tissue-based; parameters: scale not given: the % may be the effect or the level left; details: Aorta; summary of the method: as §2
Cavia porcellus [17] = species on record: Cavia porcellus; assay: Activity at L type calcium channel in K+ depolarized guinea pig longitudinal smooth muscle assessed as inhibition of calcium induced contraction at 0.5 uM; parameters: scale not given: the % may be the effect or the level left
[18] = Displacement of (+)-[5-methyl-3H][…] from L type calcium channel in guinea pig heart ventricles; parameters: species or system Cavia porcellus
Summary of the method: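 Guinea-pig ventricular membranes incubated with 0.5 nM (+)-[5-methyl-3H]PN200-110 and test compounds at 0.1–50 µM in a competitive radioligand assay. Ki and IC50 reported as mean ± S.E.M. Student's t-test, significance P < 0.001.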

Cavia porcellus [19] = species on record: Cavia porcellus; assay: Activity at L type calcium channel in K+ depolarized guinea pig longitudinal smooth muscle assessed as inhibition of calcium induced contraction at 5 uM; parameters: scale not given: the % may be the effect or the level left
Cavia porcellus [20] = species on record: Cavia porcellus; assay: Inotropic activity at L type calcium channel in guinea pig left atrium assessed as decrease in tension at 5 uM relative to control; assay type: tissue-based; parameters: scale not given: the % may be the effect or the level left; details: Cardiac atrium
Cavia porcellus [21] = species on record: Cavia porcellus; assay: Activity at L type calcium channel in K+ depolarized guinea pig longitudinal smooth muscle assessed as inhibition of calcium induced contraction at 1 uM; parameters: scale not given: the % may be the effect or the level left
Cavia porcellus [22] = species on record: Cavia porcellus; assay: Chronotropic activity at L type calcium channel in guinea pig right atrium assessed as decrease in spontaneous beating at 100 uM relative to control; assay type: tissue-based; parameters: scale not given: the % may be the effect or the level left; details: Cardiac atrium

Structure (SMILES) | EC50 [4] | Activity (Cavia porcellus [5]) | Activity (Cavia porcellus [6]) | EC30 (Cavia porcellus [7]) | Activity (Cavia porcellus [8]) | Activity (Cavia porcellus [9]) | Activity (Cavia porcellus [10]) | other results
COC(=O)C1=C(C)NC(C)=C(C(=O)OC)C1c1c(-c2ccccc2)nc2scc(C)n12 | 830 nM | – | – | 640 nM | 88% | 30% | 59% | –
COC(=O)C1=C(C)NC(C)=C(C(=O)OC)C1c1c(-c2cccc(OC(F)(F)F)c2)nc2sccn12 | 830 nM | – | 26% | 1180 nM | 69% | – | – | Activity (Cavia porcellus [11]): 86%
COC(=O)C1=C(C)NC(C)=C(C(=O)OC)C1c1c(C)nc2sc(C)cn12 | – | – | 33% | – | – | – | – | Activity (Cavia porcellus [12]): 43%; Activity (Cavia porcellus [13]): 38%
COC(=O)C1=C(C)NC(C)=C(C(=O)OC)C1c1c(-c2cc(OC)cc(OC)c2)nc2sccn12 | – | – | – | 860 nM | 90% | – | 26% | IC50 [1]: 55 nM; IC50 [14]: 1.45 nM; IC50 [15]: 265 nM; Activity (Cavia porcellus [16]): 40%; Activity (Cavia porcellus [17]): 89%; Log Ki [18]: -6.51
COC(=O)C1=C(C)NC(C)=C(C(=O)OC)C1c1c(-c2ccccc2)nc2sc(Cl)cn12 | 1960 nM | 87% | – | 2140 nM | – | 22% | 58% | –
COC(=O)C1=C(C)NC(C)=C(C(=O)OC)C1c1c(-c2cc(OC)c(OC)c(OC)c2)nc2sccn12 | – | – | 44% | – | 25% | – | – | IC50 [1]: 550 nM; Activity (Cavia porcellus [3]): 42%; Activity (Cavia porcellus [21]): 64%
COC(=O)C1=C(C)NC(C)=C(C(=O)OC)C1c1c(-c2ccc(OC)c(OC)c2)nc2sccn12 | 2640 nM | – | – | 1440 nM | – | 15% | 61% | Activity (Cavia porcellus [13]): 80%
COC(=O)C1=C(C)NC(C)=C(C(=O)OC)C1c1c(-c2cc(OC)c(OC)cc2[N+](=O)[O-])nc2sccn12 | 1340 nM | – | 35% | 6970 nM | – | – | – | Activity (Cavia porcellus [11]): 91%; Activity (Cavia porcellus [13]): 90%
COC(=O)C1=C(C)NC(C)=C(C(=O)OC)C1c1c(C(F)(F)F)nc2sc(C)cn12 | – | 36% | – | – | – | 28% | – | Activity (Cavia porcellus [3]): 46%
CCc1cn2c(C3C(C(=O)OC)=C(C)NC(C)=C3C(=O)OC)c(-c3cc(OC)ccc3OC)nc2s1 | 2240 nM | 92% | – | 730 nM | – | 29% | – | Activity (Cavia porcellus [11]): 72%
COC(=O)C1=C(C)NC(C)=C(C(=O)OC)C1c1c(-c2cc(OC)ccc2OC)nc2sc(Cl)cn12 | 900 nM | – | 11% | 360 nM | – | – | 55% | Activity (Cavia porcellus [22]): 84%

Second part, led by results:

EC50 [4] | Structure (SMILES) | Activity (Cavia porcellus [5]) | Activity (Cavia porcellus [6]) | EC30 (Cavia porcellus [7]) | Activity (Cavia porcellus [8]) | Activity (Cavia porcellus [9]) | Activity (Cavia porcellus [10]) | other results
93 nM | COC(=O)C1=C(C)NC(C)=C(C(=O)OC)C1c1c(-c2ccccc2C(F)(F)F)nc2sccn12 | 25% | 24% | – | – | – | – | IC50 [1]: 1660 nM; Activity (Cavia porcellus [2]): 92%; Activity (Cavia porcellus [3]): 56%
590 nM | COC(=O)C1=C(C)NC(C)=C(C(=O)OC)C1c1c(-c2ccccc2)nc2sc(C)c(C)n12 | – | 12% | 330 nM | 94% | – | 76% | –
180 nM | COC(=O)C1=C(C)NC(C)=C(C(=O)OC)C1c1c(Cl)nc2sc(Cl)cn12 | 37% | – | – | – | 34% | – | Activity (Cavia porcellus [11]): 77%
75 nM | COC(=O)C1=C(C)NC(C)=C(C(=O)OC)C1c1c(-c2ccccc2OC(F)(F)F)nc2sccn12 | 47% | 47% | – | – | – | – | IC50 [1]: 1950 nM; Activity (Cavia porcellus [19]): 81%; Activity (Cavia porcellus [20]): 67%; Log Ki [18]: -6.8
93 nM | COC(=O)C1=C(C)NC(C)=C(C(=O)OC)C1c1c(-c2c(OC)ccc(OC)c2[N+](=O)[O-])nc2sc(C)cn12 | – | 27% | – | – | – | – | Activity (Cavia porcellus [20]): 71%; Activity (Cavia porcellus [22]): 47%
